Drawing on BindingDB's records for doi:10.1021/jm0101702 (Abbott Laboratories, 2001), this text covers IC50 for four compounds.

Each structure is given as a SMILES string.

The target in experiment [1] is T1, Vascular cell adhesion protein 1 (Homo sapiens, UniProt P19320).
T1 sequence (P19320 whole entry): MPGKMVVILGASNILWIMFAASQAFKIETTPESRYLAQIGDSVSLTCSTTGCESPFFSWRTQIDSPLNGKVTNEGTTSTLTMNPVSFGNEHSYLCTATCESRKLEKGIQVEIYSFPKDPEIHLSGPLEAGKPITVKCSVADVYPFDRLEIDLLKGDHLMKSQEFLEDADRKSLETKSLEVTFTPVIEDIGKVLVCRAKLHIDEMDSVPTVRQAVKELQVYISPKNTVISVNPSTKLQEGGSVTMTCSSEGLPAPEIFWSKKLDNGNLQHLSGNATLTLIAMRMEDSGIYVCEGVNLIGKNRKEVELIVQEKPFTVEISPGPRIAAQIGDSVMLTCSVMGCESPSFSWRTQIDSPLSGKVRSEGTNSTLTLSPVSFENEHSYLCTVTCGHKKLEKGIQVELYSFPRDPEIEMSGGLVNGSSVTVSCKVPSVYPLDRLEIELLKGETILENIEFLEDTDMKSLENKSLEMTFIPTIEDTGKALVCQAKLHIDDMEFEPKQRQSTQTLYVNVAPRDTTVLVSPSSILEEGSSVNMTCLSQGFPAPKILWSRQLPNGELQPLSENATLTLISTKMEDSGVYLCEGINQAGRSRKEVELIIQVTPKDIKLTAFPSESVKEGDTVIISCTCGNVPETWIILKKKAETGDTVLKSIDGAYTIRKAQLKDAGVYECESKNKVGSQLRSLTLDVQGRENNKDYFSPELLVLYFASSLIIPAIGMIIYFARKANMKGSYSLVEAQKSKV
Briefly: In vitro inhibitory potency compared to TNF-alpha induced VCAM-1 in human endothelial cells (ELISA assay). In a few lines:
(§1)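 Whole-cell ELISA on primary HUVECs plated at 5 × 10^4 cells/mL in EBM/2% FBS with growth supplements. Compound preincubated 24 h at 37 °C, then inducer added (TNFα at 5 ng/mL final, or IL-1β or PMA in its place) for 6 h at 37 °C. Mouse monoclonal anti-E-selectin, anti-ICAM-1 or anti-VCAM-1 was applied overnight at 4 °C, then HRP anti-mouse IgG. Detection with OPD, A490. Triplicate assays.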

In experiment [2] the target is T1, Vascular cell adhesion protein 1. The experiment can be described thus: In vitro inhibitory potency compared to PMA induced VCAM-1 in human endothelial cells (ELISA assay). In a few lines: as §1
Experiment [3] is described as follows: Inhibition of VCAM-1 in human endothelial cells.
The target in experiment [4] is T1, Vascular cell adhesion protein 1. The experiment can be described thus: In vitro inhibitory potency compared to IL1-beta induced VCAM-1 in human endothelial cells (ELISA assay). In a few lines: as §1
The target is the same in experiment [5]. The experiment can be described thus: In vitro inhibitory potency compared to IL1-beta induced VCAM-1 expression in human endothelial cells (ELISA assay). In a few lines: (§2)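 Primary HUVECs seeded at 5 × 10^4 cells/mL in EBM/2% FBS with EGF, bovine brain extract and gentamicin. Compound added next day for 24 h at 37 °C, then inducer (IL-1β or PMA, level not stated) for 6 h at 37 °C. Whole-cell ELISA used mouse monoclonal anti-ICAM-1 or anti-VCAM-1, HRP donkey anti-mouse IgG and OPD, read at 490 nm. Run in triplicate.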

The target is the same in experiment [6]. The experiment can be described thus: In vitro inhibitory potency compared to PMA induced VCAM-1 expression in human endothelial cells (ELISA assay). In a few lines: as §2
Experiment [7] has the same target. The experiment can be described thus: Inhibition of VCAM-1 in human endothelial cells. In a few lines: as §1

Regarding `NC(=O)c1cc2c(Oc3ccc(Br)cc3)cncc2s1` [4-(4-Bromo-phenoxy)-thieno[2,3-c]pyridine-2-carboxylic acid amide], the IC50 in experiment [1] amounted to 8 nM; in experiment [2], 20 nM; in experiment [3], 48 nM; in experiment [4], 7 nM.
Turning to `CNC(=O)c1cc2c(Oc3ccc(Cl)cc3)cncc2s1` [4-(4-Chloro-phenoxy)-thieno[2,3-c]pyridine-2-carboxylic acid methylamide], the IC50 is 70 nM in experiment [5], above 1000 nM in experiment [3] and 200 nM in experiment [6].
In the case of `Cc1ccc(Sc2cncc3sc(C(N)=O)cc23)cc1` [4-p-Tolylsulfanyl-thieno[2,3-c]pyridine-2-carboxylic acid amide], the IC50 in experiment [7] is above 1000 nM.
On to `CNC(=O)c1cc2c(Oc3ccc(COCCOCCOC)cc3)cncc2s1` [4-{4-[2-(2-Methoxy-ethoxy)-ethoxymethyl]-phenoxy}-thieno[2,3-c]pyridine-2-carboxylic acid methylamide], for which the concentration for half-maximal inhibition (IC50) in experiment [1] was found to be 30 nM; in experiment [2], 20 nM; in experiment [3], 120 nM; in experiment [4], 20 nM.
